From PubChem
SKKanGAS inh = inhibitors of SKKanGAS S. pyogenes growth in kanamycin (SK-promoter or general growth effect). BacTiter-Glo, 6 h. inhibition, % at 7.5 µM. actives 1.3% (n = 300,000);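 active = mean replicate score, as percent of positive control median, at least 50; inconclusive = mean below 50 but one replicate at or above 50; inactive = mean and every replicate below 50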;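 note: strain carries kanamycin resistance gene driven by streptokinase promoter and grows in 40 µg/ml kanamycin; loss of luminescence reflects streptokinase promoter inhibition or plain growth inhibition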
Mdm2-MdmX inh = disrupts the human Mdm2-MdmX interaction; O15151+Q00987; SaOS-2 split-luciferase Mdm2/MdmX complementation, luminescence; inhibition, % at 8 µM; actives 3% (n = 330,000); AID 485346;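 active = inhibition of at least 50% at 8 µM in the primary screen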
Target sequence (O15151 whole entry, looked up): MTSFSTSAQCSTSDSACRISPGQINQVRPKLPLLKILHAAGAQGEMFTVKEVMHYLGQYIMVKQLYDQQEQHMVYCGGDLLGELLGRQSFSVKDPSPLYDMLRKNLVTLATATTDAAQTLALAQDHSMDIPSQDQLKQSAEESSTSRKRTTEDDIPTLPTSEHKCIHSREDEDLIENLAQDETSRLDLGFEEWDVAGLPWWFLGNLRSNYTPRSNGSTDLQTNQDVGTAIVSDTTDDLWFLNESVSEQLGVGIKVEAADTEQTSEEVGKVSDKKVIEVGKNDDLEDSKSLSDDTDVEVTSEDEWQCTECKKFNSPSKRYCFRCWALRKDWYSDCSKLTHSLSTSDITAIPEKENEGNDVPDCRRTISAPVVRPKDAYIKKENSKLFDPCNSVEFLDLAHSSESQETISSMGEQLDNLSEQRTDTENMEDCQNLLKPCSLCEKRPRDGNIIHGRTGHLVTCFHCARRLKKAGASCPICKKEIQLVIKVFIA
Target sequence (Q00987 whole entry, looked up): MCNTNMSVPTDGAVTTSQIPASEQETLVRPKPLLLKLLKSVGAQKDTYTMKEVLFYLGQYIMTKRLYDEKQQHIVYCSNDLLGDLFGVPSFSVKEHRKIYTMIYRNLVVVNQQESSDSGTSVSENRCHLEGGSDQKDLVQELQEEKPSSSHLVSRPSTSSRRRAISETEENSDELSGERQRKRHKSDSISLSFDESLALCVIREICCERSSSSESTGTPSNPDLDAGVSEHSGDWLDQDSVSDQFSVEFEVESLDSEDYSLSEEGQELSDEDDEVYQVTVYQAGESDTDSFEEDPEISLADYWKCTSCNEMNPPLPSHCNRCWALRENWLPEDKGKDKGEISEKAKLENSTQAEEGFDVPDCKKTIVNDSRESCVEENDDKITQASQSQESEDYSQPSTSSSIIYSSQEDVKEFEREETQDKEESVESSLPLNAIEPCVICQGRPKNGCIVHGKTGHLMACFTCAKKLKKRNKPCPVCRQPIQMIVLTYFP
Beta apoptosis = beta cell apoptosis inhibition; INS-1E cytokine-induced death, ATP luminescence, 48 h; percent of positive-control rescue, neutral wells zero; protection from apoptosis, % (test concentration not listed); actives 0.8% (n = 300,000); AID 435005;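 active = Every replicate reaches about 75%, or at least half do and their mean reaches it too, limit read from the data; inconclusive = At least half of replicates reach the limit but their mean does not; inactive = Under half of replicates reach the limit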;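 note: higher means more ATP so stronger rescue from cytokine killing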
UPR XBP1 act = activators of adaptive arm of unfolded protein response (XBP1); CHO-XBP1 luciferase reporter, IRE1-XBP1 UPR activation, luminescence; percent of tunicamycin response, DMSO as zero; activation, % at 20 µM; actives 0.33% (n = 330,000); AID 463104;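 active = versus positive control, 20 µM dose yields 30% or more activation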
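assay system = CHO-XBP1 luciferase reporter cells | amount = 1000 cells/well | buffer or medium = F12 plus 10% FBS | compound dosing = single point, 20 µM final compound, 1% DMSO | incubation = 16-18 h cell attachment at 37 °C, then 6 h compound exposure | detection = Steady-Glo luminescence read | controls = tunicamycin 10 µg/mL and vehicle-only wells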
UPR CHOP act = activators of apoptotic arm of unfolded protein response (CHOP); CHO-CHOP luciferase reporter, UPR activation, luminescence; percent of tunicamycin response over DMSO baseline; activation, % at 10 µM; actives 0.34% (n = 330,000);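 active = at 10 µM dose, activation of 40% or more, normalized to positive control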
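assay system = CHO CHOP reporter cells | amount = 500 CHO-CHOP cells per well | buffer or medium = F12 with 10% FBS | incubation = 16-18 h cell attachment, then 6 h compound exposure, 37 °C | detection = luminescence read with Steady-Glo | read-out = percent activation relative to tunicamycin control | controls = tunicamycin high control, DMSO low control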
CSC inhib = cancer stem cell inhibition; actives 1.1% (n = 300,000); cancer stem cell-like cells viability, luminescence; inhibition, % at 7.5 µM; in the data active = inhibition above about 75%; inconclusive = no clear call, values can overlap the other calls; tested in HMLE shEcad cells
Mdm2 MdmX conf = human Mdm2/MdmX binding inhibition, confirmed; inhibition, % at 8 µM; shares compounds with Mdm2-MdmX inh; luminescent assay; AID 489028; actives 55% (n = 10,000); in the data active = inhibition above about 40%
FLuc counter = inhibits full-length luciferase, flagging false Mdm2/MdmX hits; shares compounds with Mdm2-MdmX inh; SaOS-2 full-length luciferase counterscreen, luminescence; AID 504607; inhibition, % at 8 µM; actives 77% (n = 6,200);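 active = mean inhibition at 8 µM reaching about 37%, which flags the compound as non-specific, limit read from the data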;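 note: p53-null SaOS-2 cells with luciferase driven by a doxycycline-inducible promoter; compound on cells about two nights before reading with doxycycline added after day one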
Hits are given with their value; - = inactive; ? = inconclusive; . = not tested or not shown. Rows were chosen to be rich in hits. Some 4.8% of all compounds tested hit in one or more screens of this group.

SMILES | SKKanGAS inh | Mdm2-MdmX inh | Beta apoptosis | UPR XBP1 act | UPR CHOP act | CSC inhib | Mdm2 MdmX conf | FLuc counter
CC(C)NC(=O)Nc1ccc2c(c1)C(=O)N([C@H](C)CO)C[C@H](C)[C@@H](CN(C)S(=O)(=O)c1ccccc1)O2 | . | - | - | - | - | - | . | .
COc1ccc(CNC(=O)CCNS(=O)(=O)c2cc(Br)cnc2N)cc1 | - | - | - | - | - | - | . | .
Nc1nc(Cl)nc2c1ncn2C1CC(O)C(CO)O1 (stereo unspecified) | - | 80.7 | - | - | - | - | 77.1 | -
COc1ccc2sc(N(CCN(C)C)C(=O)/C=C/c3cccs3)nc2c1 | - | - | - | - | - | - | . | .
O=C(c1ccc(Cn2c(=O)[nH]c3ccccc3c2=O)cc1)N1CCN(c2ccc(Cl)cc2)CC1 | - | 65 | - | - | - | - | - | .
COc1cc2c(cc1NC(=O)CSc1nnnn1-c1ccccc1)oc1ccccc12 | - | 71 | - | - | - | - | - | .
COc1ccc(NS(=O)(=O)c2cc(NC(=O)c3ccccc3)ccc2N2CCOCC2)cc1 | . | 60.0 | - | - | - | - | - | .
COc1ccc(-n2c(SCCC#N)nnc2-c2cc(Cl)ccc2OC)cc1Cl | - | 54 | - | - | - | - | 64 | 51
COc1ccc(-c2cnnc(N/N=C/c3ccc(O)c(O)c3)n2)cc1 | - | - | - | - | - | - | . | .
Cc1ccc(/C(N)=N/OC(=O)C23CC4CC(CC(C4)C2)C3)cc1 | - | - | - | - | - | . | . | .
CCCCc1ccc(C2C3=C(CC(C)(C)CC3=O)NC3=C2C(=O)c2ccccc23)cc1 (stereo unspecified) | - | 55 | - | - | - | - | - | .
COc1ccccc1C(=O)Nc1ccnn1C1CCN(Cc2ccc3nonc3c2)CC1 | - | - | - | - | - | - | . | .
CC(C)C[C@H](NC(=O)c1nc[nH]c1C(=O)N[C@@H](CCCCN)C(=O)OC(C)(C)C)C(=O)OC(C)(C)C | . | - | - | - | - | - | . | .
CCCCCN(C(=O)CCC(=O)OCC(=O)c1c(C)cc(C)cc1C)c1c(N)n(CCCC)c(=O)[nH]c1=O | - | - | - | - | - | - | . | .
Nc1nc(F)nc2c1ncn2[C@@H]1O[C@H](CO)[C@@H](O)[C@H]1O | - | 98.6 | 94.3 | - | - | - | 100.0 | -
COc1ccc(-c2nn(-c3ccccc3)cc2/C=C/C(=O)N2CCN(c3ccccn3)CC2)cc1 | 60.1 | 58.6 | - | - | - | - | - | .
Cc1ccccc1CN1CCNC(=O)C1CC(=O)NCCN1CCCCC1=O (stereo unspecified) | - | - | - | - | - | - | . | .
CC(C)(C)OC(=O)NCc1ccc(NC(=O)c2nc[nH]c2C(=O)N[C@@H](Cc2ccccc2)C(=O)OCc2ccccc2)cc1 | - | 59.8 | - | - | - | - | - | .
O=C(CN1C(=O)c2ccccc2C1=O)OCC(=O)N1CCCCC1 | . | - | - | - | - | - | . | .
COc1cccc(-c2ccc(C#N)c(OC(=O)c3c(Cl)cccc3Cl)n2)c1 | - | 83 | - | - | - | 77 | - | .
CC1=NN(c2ccccc2)C(=O)/C1=C/N(C)C | - | - | - | - | - | - | . | .
CC(C)(C)C(=O)NC(=S)Nc1cccc(C(=O)O)c1 | - | - | - | - | - | - | . | .
CCC(=O)N1CCN(c2nc(CC)nc3sc4c(c23)CCCC4)CC1 | - | - | - | - | - | - | . | .
Oc1ccc2ccccc2c1/C=N/Nc1nnc(-c2ncc[nH]2)c2ccccc12 | 97.4 | 81.4 | 106.6 | - | - | 100.1 | 83.0 | 54.9
COc1ccc2c(c1)-c1c(ssc1=S)C(C)(C)N2 | - | 92.0 | - | - | - | - | 87.2 | 55.0
SMILES | SKKanGAS inh | Mdm2-MdmX inh | Beta apoptosis | UPR XBP1 act | UPR CHOP act | CSC inhib | Mdm2 MdmX conf | FLuc counter
c1ccc2c(-c3ccc(OCCN4CCCCC4)cc3)c(-c3ccsc3)sc2c1 | . | 68.4 | - | - | - | 103.4 | - | .
c1ccc(-c2nc(C3CCCCC3)c3ccccc3n2)cc1 | ? | - | - | - | - | - | . | .
COC1CCN(C(=O)c2ccc(OC3CCN(CCc4ccccc4)CC3)cc2)CC1 | - | - | . | - | - | - | . | .
COc1ccc(OC(=O)COc2ccc(C)cc2)cc1 | - | - | - | - | - | - | . | .
C[C@H]1CCC[C@]2(C)C[C@H]3OC(=O)C(CN4CCCCCC4)[C@H]3C=C12 (stereo partly specified) | - | 72.9 | - | - | - | - | 48.5 | -
CN1CCN(C(c2ccc(C(F)(F)F)cc2)c2ccc3cccnc3c2O)CC1 (stereo unspecified) | 87 | 74 | 81 | - | - | 98 | 73 | -
COc1cccc(/C=C(/C(=O)OCC(N)=O)c2ccccc2)c1 | - | - | - | - | - | - | . | .
Cc1sc(NC(=O)Cc2ccc3c(c2)OCO3)nc1-c1ccc2c(c1)CCN2C(=O)c1ccc(F)cc1 | - | - | - | - | - | - | . | .
Cn1nnnc1Sc1ncnc2scc(-c3ccc(C(F)(F)F)cc3)c12 | . | 98 | - | - | - | 94 | 99 | 50
COc1ccc(/C=N/NC(=O)c2nc(-c3ccccc3)n(-c3ccccc3)n2)cc1 | - | - | - | - | - | - | . | .
O=C(NC(=S)NCc1ccccc1)c1ccccc1F | - | - | - | - | - | - | . | .
CCc1cc2c(nc1CC)CCN(CC/C(C)=N/OC[C@H]1O[C@H](c3ccccc3)C=C[C@@H]1Oc1ccc(OC)cc1)C2 | - | 53.5 | . | - | - | . | 41.2 | 65.1
COc1ccccc1N(CC(=O)NCc1ccco1)C(=O)CCC(=O)Nc1ccccn1 | - | - | - | - | - | - | . | .
Cc1cc(C)c2oc(-c3ccc(C)c(NC(=S)NC(=O)c4cccs4)c3)nc2c1 | - | 77 | - | - | - | . | - | .
O=C(c1cc(-c2ccc(Br)cc2)nc2ccccc12)N1CCN(c2ccccc2O)CC1 | 58.7 | 55.8 | - | - | - | . | - | .
C=CCN1C(=O)N(CC=C)c2cccc3cccc1c23 | - | - | - | - | - | - | . | .
CCOC(=O)N1CCN(C(=O)c2ccc(Cn3c(=S)[nH]c4ccc(Br)cc4c3=O)cc2)CC1 | - | 55 | - | - | - | - | - | .
CCN1CCN(CCNC(=O)c2ccc(/C=C3\Sc4ccccc4N(Cc4ccccc4F)C3=O)cc2)CC1 | - | 91.9 | - | - | - | - | 51.5 | 46.2
Cc1ccc(NC(=S)NNC(=S)Nc2ccc(C)cc2C)cc1 | - | 71 | - | - | - | - | 52 | 94
